# Experimental data taken from ChEMBL document CHEMBL1132383, “Cardioselective antiischemic ATP-sensitive potassium channel (K(ATP)) openers. 6. Effect of modifications at C6 of benzopyranyl cyanoguanidines” (J Med Chem, 1999).
# Experiments:
# Type in all cases: functional
# Rattus norvegicus [1] = species on record: Rattus norvegicus; experiment: Antiischemic potency by measurement of increase in time to contracture in globally ischemic isolated perfused rat hearts
# Procedure, shortened: (§1)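 Isolated rat hearts, perfused and then subjected to global ischemia. Activity is read as the lengthening of time to onset of ischemic contracture. Compounds were first tested at 10 μM. EC25 for increasing time to contracture was then determined.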
# [2] = Ratio of Antiischemic potency to vasorelaxant potency.
# Procedure, shortened: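 Selectivity is calculated as the EC25 for lengthening time to contracture in globally ischemic isolated rat hearts divided by the IC50 for relaxing methoxamine-contracted rat aorta.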
# Rattus norvegicus [3] = species on record: Rattus norvegicus; experiment: In vitro relaxation of rat aorta precontracted with methoxamine.
# Procedure, shortened: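 Rat aortic rings precontracted with methoxamine. IC50 is the concentration giving relaxation, reported as the mean of n = 4 or more.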
# Rattus norvegicus [4] = species on record: Rattus norvegicus; experiment: Antiischemic potency by measurement of increase in time to contracture in globally ischemic isolated perfused rat hearts at 1 uM.
# Procedure, shortened: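 Isolated perfused rat hearts under global ischemia, compound present at 1 μM. Cardioprotection is read as the increase in time to onset of ischemic contracture.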
# Rattus norvegicus [5] = species on record: Rattus norvegicus; experiment: Antiischemic potency by measurement of increase in time to contracture in globally ischemic isolated perfused rat hearts.; procedure, shortened: as §1
SMILES,EC25 (Rattus norvegicus [1]),Ratio [2],IC50 (Rattus norvegicus [3]),Activity (Rattus norvegicus [4]),EC25 (Rattus norvegicus [5])
CC1(C)Oc2ccc(C#N)cc2[C@@H](/N=C(\NC#N)Nc2ccc(Cl)cc2)[C@@H]1O,2.5 µM,1.4,–,–,–
CC1(C)Oc2ccc(S(=O)(=O)N3CCCCCC3)cc2[C@@H](/N=C(\NC#N)Nc2ccc(Cl)cc2)[C@@H]1O,0.6 µM,–,–,–,–
CC1(C)Oc2ccc(C(=O)c3ccccc3)cc2[C@@H](/N=C(\NC#N)Nc2ccc(Cl)cc2)[C@@H]1O,0.9 µM,0.13,7.1 µM,–,–
COP(=O)(c1ccccc1)c1ccc2c(c1)[C@@H](/N=C(\NC#N)Nc1ccc(Cl)cc1)[C@H](O)C(C)(C)O2 (some centres undefined),2.4 µM,0.05,44.1 µM,–,–
CC1(C)Oc2ccc(S(=O)(=O)NC3CCCCC3)cc2[C@@H](/N=C(\NC#N)Nc2ccc(Cl)cc2)[C@@H]1O,2.2 µM,0.19,11.7 µM,–,–
C=C(c1ccccc1)c1ccc2c(c1)[C@@H](/N=C(\NC#N)Nc1ccc(Cl)cc1)[C@H](O)C(C)(C)O2,–,–,10.7 µM,3%,–
CC1(C)Oc2ccc(S(=O)(=O)Nc3ccccc3)cc2[C@@H](/N=C(\NC#N)Nc2ccc(Cl)cc2)[C@@H]1O,1.9 µM,0.6,3.3 µM,–,–
CC1(C)Oc2ccc(C(=O)Cc3ccccc3)cc2[C@@H](/N=C(\NC#N)Nc2ccc(Cl)cc2)[C@@H]1O,0.4 µM,0.06,6.8 µM,–,–
CC1(C)Oc2ccc(S(=O)(=O)N3CCCC(Cc4ccccc4)C3)cc2[C@@H](/N=C(\NC#N)Nc2ccc(Cl)cc2)[C@@H]1O (some centres undefined),1.1 µM,–,–,–,–
CC1(C)Oc2ccc(S(=O)(=O)N3CCCCC3)cc2[C@@H](/N=C(\NC#N)Nc2ccc(Cl)cc2)[C@@H]1O,0.27 µM,0.14,1.9 µM,–,–
CC(C)CN(C)S(=O)(=O)c1ccc2c(c1)[C@@H](/N=C(\NC#N)Nc1ccc(Cl)cc1)[C@H](O)C(C)(C)O2,0.25 µM,–,–,–,–
CC1(C)Oc2ccc(Cc3ccccc3)cc2[C@@H](/N=C(\NC#N)Nc2ccc(Cl)cc2)[C@@H]1O,11.1 µM,1.1,10 µM,–,–
CC1(C)Oc2ccc(C(=O)Nc3ccccc3)cc2[C@@H](/N=C(\NC#N)Nc2ccc(Cl)cc2)[C@@H]1O,>10 µM,–,> 100 µM,–,–
C[C@@H]1CCC[C@H](C)N1S(=O)(=O)c1ccc2c(c1)[C@@H](/N=C(\NC#N)Nc1ccc(Cl)cc1)[C@H](O)C(C)(C)O2,0.34 µM,0.68,0.5 µM,–,–
CC(C)CN(CC(C)C)S(=O)(=O)c1ccc2c(c1)[C@@H](/N=C(\NC#N)Nc1ccc(Cl)cc1)[C@H](O)C(C)(C)O2,0.04 µM,0.004,9.4 µM,–,–
CC1(C)Oc2ccc(C#N)cc2[C@@H](N2CCCC2=O)[C@@H]1O [CROMAKALIM],8.9 µM,278,–,–,–
CC1(C)Oc2ccc(C#N)cc2[C@H](N(Cc2ncc[nH]2)c2ccc(Cl)cc2)[C@H]1O [BMS-191095],1.4 µM,< 0.05,> 30 µM,–,–
CC1(C)Oc2ccc(S(=O)(=O)N3CCCC3)cc2[C@@H](/N=C(\NC#N)Nc2ccc(Cl)cc2)[C@@H]1O,–,–,–,–,0.33 µM
CC1CC(C)CN(S(=O)(=O)c2ccc3c(c2)[C@@H](/N=C(\NC#N)Nc2ccc(Cl)cc2)[C@H](O)C(C)(C)O3)C1 (some centres undefined),0.23 µM,0.007,32.1 µM,–,–
CC(C)(C)C(=O)c1ccc2c(c1)[C@@H](/N=C(\NC#N)Nc1ccc(Cl)cc1)[C@H](O)C(C)(C)O2,1.8 µM,0.33,5.4 µM,–,–
CCN(CC(F)(F)F)S(=O)(=O)c1ccc2c(c1)[C@@H](/N=C(\NC#N)Nc1ccc(Cl)cc1)[C@H](O)C(C)(C)O2,0.26 µM,–,–,–,–
CC1(C)Oc2ccc(S(N)(=O)=O)cc2[C@@H](/N=C(\NC#N)Nc2ccc(Cl)cc2)[C@@H]1O,>10 µM,–,41.3 µM,–,–
CC1(C)Oc2ccc(S(=O)(=O)N3CCOCC3)cc2[C@@H](/N=C(\NC#N)Nc2ccc(Cl)cc2)[C@@H]1O,1 µM,0.32,3.1 µM,–,–
CC1CCN(S(=O)(=O)c2ccc3c(c2)[C@@H](/N=C(\NC#N)Nc2ccc(Cl)cc2)[C@H](O)C(C)(C)O3)CC1,0.65 µM,–,–,–,–
CCN(CC)S(=O)(=O)c1ccc2c(c1)[C@@H](/N=C(\NC#N)Nc1ccc(Cl)cc1)[C@H](O)C(C)(C)O2,0.3 µM,0.27,1.1 µM,–,–
CC1(C)Oc2ccc(S(=O)(=O)c3ccccc3)cc2[C@@H](/N=C(\NC#N)Nc2ccc(Cl)cc2)[C@@H]1O,0.8 µM,1.6,0.5 µM,–,–
CC(C)N(C(C)C)S(=O)(=O)c1ccc2c(c1)[C@@H](/N=C(\NC#N)Nc1ccc(Cl)cc1)[C@H](O)C(C)(C)O2,0.24 µM,–,–,–,–
CC1(C)Oc2ccc(S(=O)(=O)N3CCC(Cc4ccccc4)CC3)cc2[C@@H](/N=C(\NC#N)Nc2ccc(Cl)cc2)[C@@H]1O,0.94 µM,–,> 30 µM,–,–
